From ChEMBL document CHEMBL1132973, “Design, synthesis, and antimicrobial activity of 6-O-substituted ketolides active against resistant respiratory tract pathogens” (2000) come the findings set out here.

Common to all, as to format: functional
The test system of experiment [1] is Staphylococcus aureus. Kind of experiment: In vitro antibacterial activity against Staphylococcus aureus strain A 5177. The gist of the method: (§1)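 MICs in µg/mL determined by agar dilution per NCCLS recommendations. Panel includes erythromycin-susceptible strains (S. aureus ATCC 6538P, S. pyogenes EES 61, S. pneumoniae ATCC 6303); ermA MLS_B-resistant S. aureus (A 5177 inducible, A 5278 constitutive); ermB strains (S. pyogenes 930, S. pneumoniae 5737); efflux strains (S. pyogenes PIU 2548 mefA, S. pneumoniae 5649 mefE); and β-lactamase-positive ampicillin-resistant H. influenzae DILL.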

Experiment [2] relates to Staphylococcus aureus. Kind of experiment: In vitro antibacterial activity against Staphylococcus aureus strain A 5278. The gist of the method: as §1
Experiment [3] relates to Streptococcus pneumoniae. Kind of experiment: In vitro antibacterial activity against Streptococcus pneumoniae strain ATCC 6303. The gist of the method:
as §1

Experiment [4] has as its system Streptococcus pyogenes. In words: In vitro antibacterial activity against Streptococcus pyogenes strain PIU 2548. The gist of the method:
as §1

Experiment [5] concerns Streptococcus pyogenes. In words: In vitro antibacterial activity against Streptococcus pyogenes strain 930. Put shortly:
as §1

In experiment [6] the test system is Streptococcus pneumoniae. Kind of experiment: In vitro antibacterial activity against Streptococcus pneumoniae strain 5737. The gist of the method: as §1
Experiment [7] has as its system Staphylococcus aureus. Kind of experiment: In vitro antibacterial activity against Staphylococcus aureus strain ATCC 6538P. The gist of the method:
as §1

Experiment [8] deals with Streptococcus pneumoniae. Kind of experiment: In vitro antibacterial activity against Streptococcus pneumoniae strain 5649. The gist of the method:
as §1

For experiment [9], the system named is Haemophilus influenzae. Kind of experiment: In vitro antibacterial activity against Haemophilus influenzae strain DILL. Put shortly:
as §1

Experiment [10] deals with Streptococcus pyogenes. Kind of experiment: In vitro antibacterial activity against Streptococcus pyogenes strain EES 61. The gist of the method: as §1
The subject of experiment [11] is Staphylococcus aureus. In words: In vitro antibacterial activity against Staphylococcus aureus strain ATCC 6538P. The gist of the method: as §1
The subject of experiment [12] is Streptococcus pneumoniae. Kind of experiment: (§2) In vivo antibacterial activity against Streptococcus pneumoniae strain 5649.
Experiment [13] concerns Streptococcus pneumoniae. The description is as §2. Put shortly:
(§3)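 Rat lung infection. Rats inoculated intratracheally with 0.5 mL bacterial suspension in 5% gastric hog mucin containing log 10⁶-10⁸ cfu. Dosed daily on days 1-3, starting 18 h post-inoculation. Lung bacterial burden measured by serial-dilution plating of lung homogenates on day 4. ED50, the dose giving a 2 log reduction versus vehicle-treated infected controls, was calculated from group means by linear regression.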
This is another data set of the same source.

For experiment [14], the system named is Staphylococcus aureus. In words: (§4) In vivo antibacterial activity against Staphylococcus aureus strain 10649.
In experiment [15] the test system is Streptococcus pneumoniae. In words: (§5) In vivo antibacterial activity against Streptococcus pneumoniae strain 6396.
In experiment [16] the test system is Streptococcus pneumoniae. Kind of experiment: (§6) In vivo antibacterial activity against Streptococcus pneumoniae strain 6303.
Experiment [17] relates to Streptococcus pneumoniae. Described as §5. Put shortly: as §3
The source holds these as a separate data set.

Experiment [18] relates to Streptococcus pyogenes. In words: In vivo antibacterial activity against Streptococcus pyogenes strain C203.
The subject of experiment [19] is Staphylococcus aureus. Described as §4. The gist of the method:
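Mice were inoculated intravenously with a 100-fold LD50 of the organism, then dosed by oral gavage at 1 and 5 h post-inoculation across a dose range. Survival was monitored for 7 days. ED50 is the dose giving 50% survival of treated mice over the trial.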
This is another data set of the same source.

Experiment [20] concerns Streptococcus pneumoniae. The description is as §6. The gist of the method: as §3
The source holds these as a separate data set.

Converted amounts (≈) assume the structure as drawn.

As to `C=CCO[C@@]1(C)C[C@@H](C)C(=O)[C@H](C)[C@@H](O)[C@](C)(O)[C@@H](CC)OC(=O)[C@H](C)C(=O)[C@H](C)[C@H]1O[C@@H]1O[C@H](C)C[C@H](N(C)C)[C@H]1O`, the MIC in [1] was 50 µg/mL (≈ 81.5 µM); in [2] it was greater than 100 µg/mL; in [3], 4 µg/mL (≈ 6.52 µM); in experiment [4], 32 µg/mL (≈ 52.1 µM); in [5], greater than 128 µg/mL; in experiment [6] it was greater than 128 µg/mL. Also, the values for the MIC in experiment [7], in experiment [8] and in [9] were 12.5 µg/mL (≈ 20.4 µM), 8 µg/mL (≈ 13 µM) and greater than 128 µg/mL, respectively.
Take `C=CCO[C@@]1(C)C[C@@H](C)C(=O)[C@H](C)[C@H]2NC(=O)O[C@]2(C)[C@@H](CC)OC(=O)[C@H](C)C(=O)[C@H](C)[C@H]1O[C@@H]1O[C@H](C)C[C@H](N(C)C)[C@H]1O`: the MIC in experiment [1] is 1.56 µg/mL (≈ 2.44 µM); in [10], 0.25 µg/mL (≈ 0.391 µM); in experiment [2], greater than 100 µg/mL; in [3], 0.5 µg/mL (≈ 0.783 µM); in [4], 2 µg/mL (≈ 3.13 µM); in experiment [5], greater than 64 µg/mL. Besides, the MIC was greater than 64 µg/mL in [6], 0.78 µg/mL (≈ 1.22 µM) in experiment [11], 0.25 µg/mL (≈ 0.391 µM) in [8] and 64 µg/mL (≈ 100 µM) in [9].
Regarding `CC[C@H]1OC(=O)[C@H](C)C(=O)[C@H](C)[C@@H](O[C@@H]2O[C@H](C)C[C@H](N(C)C)[C@H]2O)[C@@](C)(OC/C=C/c2cnc3ccccc3c2)C[C@@H](C)C(=O)[C@H](C)[C@@H](O)[C@]1(C)O`, the MIC in experiment [1] is 0.2 µg/mL (≈ 0.27 µM); in experiment [10] it was 0.2 µg/mL (≈ 0.27 µM); in experiment [2] it was greater than 100 µg/mL; in experiment [3], 0.03 µg/mL (≈ 0.0405 µM); in experiment [4] it was 0.1 µg/mL (≈ 0.135 µM); in experiment [5], 100 µg/mL (≈ 135 µM). In addition, the MIC in experiment [6] is 16 µg/mL (≈ 21.6 µM); in [11] it was 0.2 µg/mL (≈ 0.27 µM); in experiment [8], 0.25 µg/mL (≈ 0.337 µM); in experiment [9], 16 µg/mL (≈ 21.6 µM).
Consider `CC[C@H]1OC(=O)[C@H](C)C(=O)[C@H](C)[C@@H](O[C@@H]2O[C@H](C)C[C@H](N(C)C)[C@H]2O)[C@](C)(OC/C=C/c2ccccc2)C[C@@H](C)C(=O)[C@H](C)[C@@H](O)[C@]1(C)O`, for which the MIC is 1.56 µg/mL (≈ 2.26 µM) in [1]; 0.25 µg/mL (≈ 0.362 µM) in experiment [10]; greater than 100 µg/mL in [2]; 0.25 µg/mL (≈ 0.362 µM) in [3]; 2 µg/mL (≈ 2.9 µM) in experiment [4]; 64 µg/mL (≈ 92.8 µM) in [5]. The MIC in experiment [6] amounted to 64 µg/mL (≈ 92.8 µM); in [11], 1.56 µg/mL (≈ 2.26 µM); in [8], 2 µg/mL (≈ 2.9 µM); in experiment [9], 128 µg/mL (≈ 186 µM).
With `CC[C@H]1OC(=O)[C@H](C)C(=O)[C@H](C)[C@@H](O[C@@H]2O[C@H](C)C[C@H](N(C)C)[C@H]2O)[C@](C)(OC/C=C/c2ccccc2)C[C@@H](C)C(=O)[C@H](C)[C@H]2NC(=O)O[C@@]21C`, the MIC in [1] was 0.1 µg/mL (≈ 0.14 µM); in experiment [10], 0.03 µg/mL (≈ 0.042 µM); in experiment [2], greater than 100 µg/mL; in [3], 0.03 µg/mL (≈ 0.042 µM); in experiment [4], 0.25 µg/mL (≈ 0.35 µM); in experiment [5], 64 µg/mL (≈ 89.5 µM). Moreover, the MIC is 64 µg/mL (≈ 89.5 µM) in experiment [6], 0.1 µg/mL (≈ 0.14 µM) in experiment [11], 0.25 µg/mL (≈ 0.35 µM) in [8] and 4 µg/mL (≈ 5.6 µM) in experiment [9].
As to `CC[C@H]1OC(=O)[C@H](C)[C@@H](O[C@H]2C[C@@](C)(OC)[C@@H](O)[C@H](C)O2)[C@H](C)[C@@H](O[C@@H]2O[C@H](C)C[C@H](N(C)C)[C@H]2O)[C@](C)(O)C[C@@H](C)CN(C)[C@H](C)[C@@H](O)[C@]1(C)O` [AZITHROMYCIN], the MIC in [12] was 16 µg/mL (≈ 21.4 µM); in experiment [14], 0.78 µg/mL (≈ 1.04 µM); in experiment [15] it was greater than 128 µg/mL; in experiment [16], 0.12 µg/mL (≈ 0.16 µM); in experiment [18], 0.06 µg/mL (≈ 0.0801 µM); in experiment [18] (Streptococcus pyogenes, read-out: MIC), 0.06 µg/mL (≈ 0.0801 µM). Moreover, the ED50 (as a rule, the dose that gives a 50% effect, or the effect in half of the subjects) is 78.7 mg/kg in [13], greater than 100 mg/kg in experiment [17], 6.1 mg/kg in experiment [18] and 24.8 mg/kg in [19].
Consider `CC[C@H]1OC(=O)[C@H](C)C(=O)[C@H](C)[C@@H](O[C@@H]2O[C@H](C)C[C@H](N(C)C)[C@H]2O)[C@](C)(OCC=Cc2cnc3ccccc3c2)C[C@@H](C)C(=O)[C@H](C)[C@H]2NC(=O)O[C@@]21C` [CETHROMYCIN], for which the MIC was 0.05 µg/mL (≈ 0.0653 µM) in experiment [1]; 0.004 µg/mL (≈ 0.00522 µM) in experiment [10]; greater than 100 µg/mL in experiment [2]; 0.004 µg/mL (≈ 0.00522 µM) in experiment [3]; 0.125 µg/mL (≈ 0.163 µM) in experiment [4]; 1 µg/mL (≈ 1.31 µM) in experiment [5]. Besides, the MIC in experiment [6] was determined as 0.25 µg/mL (≈ 0.326 µM); in experiment [11] it was 0.05 µg/mL (≈ 0.0653 µM); in [8] it was 0.25 µg/mL (≈ 0.326 µM); in experiment [9], 2 µg/mL (≈ 2.61 µM).
In the case of `CC[C@H]1OC(=O)[C@H](C)[C@@H](O[C@H]2C[C@@](C)(OC)[C@@H](O)[C@H](C)O2)[C@H](C)[C@@H](O[C@@H]2O[C@H](C)C[C@H](N(C)C)[C@H]2O)[C@](C)(O)C[C@@H](C)C(=O)[C@H](C)[C@@H](O)[C@]1(C)O` [ERYTHROMYCIN], the MIC in experiment [1] is 6.2 µg/mL (≈ 8.45 µM); in experiment [10], 0.06 µg/mL (≈ 0.0818 µM); in experiment [2], greater than 100 µg/mL; in [3], 0.06 µg/mL (≈ 0.0818 µM); in experiment [4], 32 µg/mL (≈ 43.6 µM); in experiment [5] it was greater than 128 µg/mL. Besides, the MIC in experiment [6] was greater than 128 µg/mL; in experiment [8], 16 µg/mL (≈ 21.8 µM); in experiment [9], 8 µg/mL (≈ 10.9 µM).
`CC[C@H]1OC(=O)[C@H](C)C(=O)[C@H](C)[C@@H](O[C@@H]2O[C@H](C)C[C@H](N(C)C)[C@H]2O)[C@](C)(OC)C[C@@H](C)C(=O)[C@H](C)[C@H]2N(CCCCn3cnc(-c4cccnc4)c3)C(=O)O[C@]12C` [TELITHROMYCIN]: the MIC in experiment [12] was 0.5 µg/mL (≈ 0.616 µM); in [10], 0.004 µg/mL (≈ 0.00493 µM); in experiment [2], greater than 100 µg/mL; in [3] it was 0.004 µg/mL (≈ 0.00493 µM); in experiment [14] it was 0.1 µg/mL (≈ 0.123 µM); in experiment [4] it was 2 µg/mL (≈ 2.46 µM). The MIC in [5] stood at 8 µg/mL (≈ 9.85 µM); in experiment [15] it was 0.125 µg/mL (≈ 0.154 µM); in experiment [16] it was 0.004 µg/mL (≈ 0.00493 µM); in experiment [6] it was 8 µg/mL (≈ 9.85 µM). The 50% effective dose (ED50) in experiment [13] was found to be 25.8 mg/kg; in [20] it was 34.1 mg/kg; in experiment [17] it was 26.7 mg/kg; in experiment [19], 12.5 mg/kg.
